Compounds with a hit are over-represented: about 3.7% of the library has one in this group of screens.
FGF22 binding – binders of human FGF22 protein, primary screen, FGF22 synaptogenesis inhibitor project, biophysical, thermal shift, single point; recombinant FGF22 thermal shift, SYPRO orange fluorescence; percent of sucrose octasulfate shift, DMSO zero; AID 651658, 2012; activity (Tm shift, normalised), % at 9.99 µM; 340,000 compounds, 1.5% hits; Fibroblast growth factor 22 (Homo sapiens), Q9HCT0;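 active = mean Tm shift, scaled 0 neutral to 100 positive control, at about 1.3% or above, every replicate too, limit read from the data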
Target sequence (Q9HCT0 whole entry, looked up): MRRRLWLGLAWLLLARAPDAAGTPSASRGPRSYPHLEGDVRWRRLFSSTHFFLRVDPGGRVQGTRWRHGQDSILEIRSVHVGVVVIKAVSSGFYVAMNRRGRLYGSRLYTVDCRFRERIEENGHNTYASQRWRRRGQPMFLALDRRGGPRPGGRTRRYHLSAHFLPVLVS
ERAP1 HTS inh – human ERAP1 aminopeptidase inhibitors, primary screen, biochemical, single point, plate reader; inhibition, % at 10.7 µM; Endoplasmic reticulum aminopeptidase 1 (Homo sapiens), Q9NZ08; 340,000 compounds, 0.15% hits; recombinant ERAP1, Leu-AMC fluorescence, 60 min; AID 652197, 2013;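 active = mean replicate inhibition of at least 30%, or all replicates individually reaching that 30% level; inactive = mean below 30% and not every replicate reaching it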;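 also: 0% = neutral control wells and 100% = L-leucinethiol positive control wells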
F508del corr – F508del CFTR correction, initial screen, CFBE line, single point | CFBE cells, YFP halide quenching; stimulated with forskolin plus potentiator P3; % fluorescence drop versus neutral controls | activity (quench increase), % at 7.58 µM | 350,000 compounds, 0.36% hits;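 active = mean added fluorescence quench of at least 8% versus neutral control, with both replicates also reaching 8%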;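 also: cells transiently co-express mutant CFTR-F508del with the halide-sensitive YFP; corrector assay measuring rescue of mutant channel to the surface after 24 h compound exposure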
DENV2 CPE – inhibitors of DENV2 cytopathic effect, primary screen, cell-based, plate reader, single concentration. DENV2-infected cells, cytopathic effect rescue. CPE inhibition, % at 9.99 µM. AID 651640, 2012. 350,000 compounds, 1.7% hits; in the data active = CPE inhibition above about 20%, passing the limit was not always enough; tested in BHK-21 cells;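 also: 0% = median of neutral control wells and 100% = median of positive control wells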
E-sel inducer – E-selectin induction in HUVECs, primary screen, imaging, HUVEC, immunofluorescence imaging, single point; P16581; normalized: neutral wells 0, TNF-alpha wells 100; 260,000 compounds, 0.37% hits; activation, % at 7.58 µM;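 active = mean E-selectin-positive cell signal at least 10% of the positive control, reached in at least 60% of replicates, without over 20% cell loss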
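Read-out: % PE-positive cells | Test system: HUVEC | Doses: One compound dose added by pin transfer | Buffer or medium: EGM-2 over gelatin coat | Signal: Immunofluorescence imaging | Benchmarks: TNF-alpha, DMSO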
Starred values were filed as active, the others as inactive; u = inconclusive; x = not tested or not shown; ! = not active in a repeat.

SMILES	FGF22 binding	ERAP1 HTS inh	F508del corr	DENV2 CPE	E-sel inducer
O=C(Nc1ccccc1F)N[C@@H]1CC[C@H](CCNC(=O)C2CCCC2)O[C@H]1CO	0	-1	-1	26*	0
Cc1ccc(-c2ccc3c(c2)O[C@@H](CN(C)C(=O)C2CC2)[C@H](C)CN([C@H](C)CO)S3(=O)=O)cc1	0	1	2	15	0
O=C(CN(CC1CCCO1)C(=O)CNS(=O)(=O)c1ccccc1)NCc1ccco1 (configuration not stated)	43*	0	3	x	x
CCS(=O)(=O)Nc1ccc2c(c1)C(=O)N(C)C[C@H](OC)[C@H](C)CN(C(=O)C1CCC1)[C@H](C)CO2	x	3	2	8	0
C[C@@H]1CN([C@H](C)CO)C(=O)c2cc(NS(=O)(=O)c3ccc(Cl)cc3)ccc2O[C@@H]1CN(C)Cc1ccc(-c2ccccc2)cc1	1	1	9.4*	-17	0
COc1ccc(S(=O)(=O)N2CCC(C(=O)NCc3ccccc3)CC2)cc1OC	43*	-5	3	7	0
C[C@@H]1CCCCO[C@@H](CN(C)Cc2ccc(C(F)(F)F)cc2)[C@H](C)CN([C@H](C)CO)C(=O)c2cc(NS(=O)(=O)c3cn(C)cn3)ccc2O1	-1	4	1	-5	0
C[C@H]1CN([C@@H](C)CO)C(=O)c2ccccc2-c2ccccc2CO[C@@H]1CN(C)Cc1ccncc1	0	1	0	-4	0
CCCCNC(=O)c1cc2c(C)cc(C)cc2[nH]1	0	-1	0	57*	21
COc1ccccc1/C=N\NC(=O)c1ccc(COc2ccc(C)c(C)c2)o1	0	x	2	6	48*
CCC(=O)c1ccc(OCC(=O)NNC(=O)c2cc(C)oc2C)cc1	0	-1	-2	19	49*
C[C@H](CO)N1C[C@H](C)[C@@H](CN(C)S(=O)(=O)c2cccc(F)c2)OCc2cn(nn2)CCCC1=O	0	-1	0	55*!	x
CCCNC(=O)[C@@]1(C)c2ccccc2C(=O)N(Cc2ccc(OC(F)(F)F)cc2)[C@H]1c1ccc(CO)cc1	0	-2	6	20*	x
C[C@H]1CN([C@@H](C)CO)C(=O)c2cc(C#CCN(C)C)cnc2O[C@H]1CN(C)C(=O)c1cnccn1	0	1	1	1	0
CNC[C@@H]1OCCCC[C@H](C)Oc2ccc(NC(=O)Nc3ccccc3)cc2C(=O)N([C@H](C)CO)C[C@@H]1C	x	x	2	x	3
CCC(=O)Nc1ccc2c(c1)C(=O)N(C)C[C@@H](OC)[C@@H](C)CN(C(=O)C1CC1)[C@@H](C)CO2	0	0	0	1	0
CN(C)S(=O)(=O)c1ccc(C(=O)NCc2ccco2)cc1	44*	-2	-2	8	0
C[C@@H]1CN([C@H](C)CO)S(=O)(=O)c2ccc(-c3cncnc3)cc2O[C@H]1CN(C)C	0	1	3	34*	0
CN1CC[C@]23c4ccccc4N[C@H]1[C@]21CCN(C)[C@H]3Nc2ccccc21	0	0	-2	-7	-1
C[C@H](CO)N1C[C@H](C)[C@H](CN(C)C(=O)Nc2ccccc2)Oc2ccc(N(C)C)cc2CC1=O	0	1	2	45*	x
CCC(CC)NC(=O)Nc1ccc(F)c(Cl)c1	0	-2	x	-4	27*
COc1cc(OC)cc(C(=O)N2CCN(Cc3ccccc3Br)CC2)c1	43*	1	-3	-3	x
C[C@@H]1CN([C@@H](C)CO)C(=O)c2cc(NS(=O)(=O)c3ccccc3)ccc2O[C@@H](C)CCCCO[C@H]1CN(C)Cc1ccncc1	0	-6	0	-3	x
COc1ccc(NC(=O)N(C)C[C@H]2OCCCC[C@@H](C)Oc3ccc(NC(=O)CCCN(C)C)cc3C(=O)N([C@@H](C)CO)C[C@@H]2C)cc1	0	0	-1	16	0
NC(=O)CC(NC(=O)Cc1cccc2ccccc12)c1ccc(N2CCCCCC2)c([N+](=O)[O-])c1 (configuration not stated)	0	1	-2	-4	0
O=C(C[C@@H]1C=C[C@@H](NS(=O)(=O)c2ccccc2)[C@@H](CO)O1)NCc1ccc(Cl)c(Cl)c1	0	-3	-1	u	0

Screening data from PubChem.
